Laboratory results published in PMC8640995 (ACS Chemical Neuroscience, 2021).
Like-named read-outs stand apart in the source and are kept apart here.

Assays:
[1] = format: in vivo, Wistar rats; details: for area under the curve, brain time–activity curve: 60 min scan; for area under the curve, brain time–activity curve / SUVmax brain: n = 2
[2] = previously reported biodistribution data, 5 and 15 min post-injection; cited from earlier work
[3] = previously determined using the same method; cited from earlier work
[4] = target: human P2Y12R; details: human P2Y12R-transfected HEK cells; cited from earlier work
[5] = target: T1, P2Y12R (Rattus norvegicus, UniProt Q9EPX4); assay: in vitro autoradiography on rat brain sections using [18F]3; format: binding
T1 sequence (Q9EPX4 whole entry): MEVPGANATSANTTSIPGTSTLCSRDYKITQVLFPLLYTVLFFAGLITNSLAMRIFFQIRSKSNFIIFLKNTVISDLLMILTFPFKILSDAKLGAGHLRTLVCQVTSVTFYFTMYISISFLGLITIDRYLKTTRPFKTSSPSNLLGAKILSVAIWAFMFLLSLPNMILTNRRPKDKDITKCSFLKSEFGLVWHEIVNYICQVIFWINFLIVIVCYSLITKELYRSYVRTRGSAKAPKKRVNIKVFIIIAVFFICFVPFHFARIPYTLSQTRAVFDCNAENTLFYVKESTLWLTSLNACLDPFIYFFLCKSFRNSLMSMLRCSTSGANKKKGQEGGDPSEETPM
In short: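 Flash-frozen rat brain sections (10 μm) were prewashed 15 min in 50 mM Tris-HCl pH 7.4 and air-dried. They were then incubated 30 min with 18F tracer (0.1 MBq·mL–1) in 50 mM Tris-HCl/3% BSA pH 7.4, with or without P2Y12R inhibitor at 1 μM. Sections were washed twice for 1 min in cold 5 mM Tris-HCl (4 °C), dipped in ice-cold water and dried, then exposed to a phosphor screen for 10 min. Whole-brain ROI binding was expressed as % of no-inhibitor binding; n = 3.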

[6] = target: T1, P2Y12R; format: in vivo, Wistar rats
In short: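 Male Wistar rats (12–15 weeks, 250–350 g) under isoflurane anesthesia; n = 4 per group. Both groups received tariquidar 15 mg/kg iv. The blocking group also received unlabeled test compound 5 mg/kg together with the tariquidar. The 18F tracer (10–25 MBq) was given iv via tail vein, followed immediately by a dynamic PET scan. Whole-brain ROI time–activity curves were expressed as SUV, mean ± standard deviation.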

[7] = baseline, after the initial perfusion peak, iv
[8] = efflux transporter blocking with tariquidar

SMILES	area under the curve, brain time–activity curve ([1]; baseline)	SUVmax brain [1, 7]	area under the curve, brain time–activity curve [1, 8]	Ki [4] [nM]	further results
CCOC(=O)c1cc(C#N)c(N2CC(N[11C](=O)NS(=O)(=O)c3ccc(Cl)s3)C2)nc1C [[^11C]1, Ethyl 6-(3-(3-((5-Chlorothiophen-2-yl)sulfonyl)[^11C]ureido)azetidin-1-yl)-5-cyano-2-methylnicotinate]	3.8 ± 0.7	0.1	5.2 ± 0.2	–	%ID/g in rat brain [2]: < 0.1 %ID/g; log D7.4 [3]: 1.93 ± 0.02
CCc1cc2c(N3CCN(C(=O)c4ccc(-c5ccccc5)cc4)CC3)nc(N3CCNC(=O)C3)nc2s1 [compound 2, 4-(4-(4-([1,1′-Biphenyl]-4-carbonyl)piperazin-1-yl)-6-ethylthieno[2,3-d]pyrimidin-2-yl)piperazin-2-one]	–	–	–	9	–
CCCc1cc2c(N3CCn4c(nnc4C(F)(F)F)C3)nc(OCC[18F])nc2s1 [[^18F]3, 2-(2-[^18F]Fluoroethoxy)-6-propyl-4-(3-(trifluoromethyl)-5,6-dihydro-[1,2,4]triazolo[4,3-a]pyrazin-7(8H)-yl)thieno[2,3-d]pyrimidine]	4.4 ± 0.1	0.2	27.6 ± 1.1	–	SUVmax brain ([1]; efflux transporter blocking with tariquidar 15 mg/kg iv): 1.0; selective and specific binding [5]: approximately 70%; area under the curve, whole brain time–activity curve ([6]; baseline: tariquidar + tracer, n = 4): 24.1 ± 0.5; area under the curve, whole brain time–activity curve ([6]; blocking: tariquidar + unlabeled 3 (5 mg/kg) and tracer, n = 4, p = 0.04): 20.6 ± 0.7
CCCc1cc2c(N3CCn4c(nnc4C(F)(F)F)C3)nc(OCCF)nc2s1 [compound 3, 2-(2-Fluoroethoxy)-6-propyl-4-(3-(trifluoromethyl)-5,6-dihydro-[1,2,4]triazolo[4,3-a]pyrazin-7(8H)-yl)thieno[2,3-d]pyrimidine]	–	–	–	0.3	efflux transporter substrate behavior ([1]; rats, tariquidar blocking of P-glycoprotein and breast cancer resistance protein): strong substrate for efflux transporters; blocking efficiency of [18F]3 binding ([5]; inhibitor co-incubated at 1 μM, n = 3): about 70%
